Results as given in PMC6716794 (Biochemistry, 2019).
Entries after “also recorded” stand apart in the source; their conditions may differ.

Tests used:
thrombin ABE I = settings: ligand bound to ABE II; cited from earlier work
[1] = molecular target: T1, ProT (prothrombin), pro-ABE I (Homo sapiens, UniProt P00734); assay: 1D and 2D 1H,15N-HSQC NMR titration with ProT; format: binding; settings: [15N]-labeled at F55, K51, E53, D58 and E60; pH 6.5, 25 °C
Method in brief: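 Human plasma prothrombin buffer-exchanged into NMR buffer (25 mM H3PO4, 150 mM NaCl, 0.2 mM EDTA, pH 6.5). 15N-labeled PAR1 peptide held constant at 50 μM while protein was serially diluted from 115 or 150 μM. 1D/2D 1H,15N-HSQC shifts were fitted to a quadratic binding equation for KD, with Monte-Carlo errors assuming 10% dilution error. Titrations were run at least in duplicate.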

[2] = molecular target: T1, ProT (prothrombin), pro-ABE I; assay: 1D proton line broadening with ProT; format: binding; settings: NMR buffer pH 6.5, 25 °C
Method in brief: (§1)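 Human plasma proteins: prothrombin, and thrombin blocked with PPACK (4:1 PPACK:thrombin, 37 °C, 30 min). Both were exchanged by ultrafiltration into NMR buffer (25 mM H3PO4, 150 mM NaCl, 0.2 mM EDTA, pH 6.5), and concentrations were set by E1%280 (13.8 prothrombin, 18.3 thrombin). Peptide at about 10-fold excess. Peptide 1H spectra were compared with and without enzyme.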

PPACK-thrombin, ABE I = assay: 1D proton line broadening with PPACK-thrombin; format: binding, human; settings: NMR buffer pH 6.5, 25 °C
Method in brief: as §1

Substance: GpIbα: platelet receptor glycoprotein GpIbα, binds thrombin ABE II
- Effect on affinity of thrombomodulin TM456 for thrombin ABE I (thrombin ABE I): the affinity of thrombomodulin TM456 for ABE I decreases

Substance: PAR1G (49–62, P54G): weak binding PAR1 variant, residues 49–62 with P54G (NDKYEGFWEDEEKN; UniProt P25116 49-62, looked up, fragment P54G)
- Binding with pro-ABE I on ProT [1]: very weak binding with pro-ABE I on ProT
- 1D proton line broadening with ProT (PAR1G) ([2]; 830 μM PAR1G with 83 μM ProT): 1D proton line broadening could still be observed
- 1D proton line broadening with mature thrombin (PAR1G) (PPACK-thrombin, ABE I; 870 μM PAR1G with 87 μM PPACK-thrombin): increased further with the mature thrombin; also recorded: the interactions increased upon formation of mature thrombin

Substance: PAR1P (49–62, P54): native PAR1 sequence peptide, residues 49–62, P54 (NDKYEPFWEDEEKN; UniProt P25116 49-62, looked up, fragment)
- 1D proton line broadening with ProT (PAR1P) ([2]; 780 μM PAR1P with 59 μM ProT, residues D50, K51, E53, F55, D58, E60): Substantial amide proton peak broadening; also recorded: moderate interactions with ProT
- 1D proton line broadening with PPACK-thrombin (PAR1P) (PPACK-thrombin, ABE I; 900 μM PAR1P with 97 μM PPACK-thrombin): increase in line broadening; also recorded: the interactions increased upon formation of mature thrombin
